Measured values: ChEMBL document CHEMBL3576822 (J Med Chem, 2015)

Assays:
Assay type in all cases: functional, cell-based
[1] = molecular target: T1, Growth hormone secretagogue receptor type 1 (Homo sapiens, UniProt Q92847); assay: Inverse agonist activity at human GHSR1a receptor expressed in COS-7 cells assessed as inositol phosphate accumulation after 2 hrs by anion exchange chromatography relative to control
[2] = molecular target: T2, Neuropeptide Y receptor type 2 (Homo sapiens, UniProt P49146); assay: Agonist activity at human neuropeptide Y Y2 receptor expressed in COS-7 cells cotransfected with chimeric Gi/q protein assessed as inositol phosphate accumulation after 2 hrs by anion exchange chromatography; conditions: cos-7
T2 sequence (P49146 whole entry): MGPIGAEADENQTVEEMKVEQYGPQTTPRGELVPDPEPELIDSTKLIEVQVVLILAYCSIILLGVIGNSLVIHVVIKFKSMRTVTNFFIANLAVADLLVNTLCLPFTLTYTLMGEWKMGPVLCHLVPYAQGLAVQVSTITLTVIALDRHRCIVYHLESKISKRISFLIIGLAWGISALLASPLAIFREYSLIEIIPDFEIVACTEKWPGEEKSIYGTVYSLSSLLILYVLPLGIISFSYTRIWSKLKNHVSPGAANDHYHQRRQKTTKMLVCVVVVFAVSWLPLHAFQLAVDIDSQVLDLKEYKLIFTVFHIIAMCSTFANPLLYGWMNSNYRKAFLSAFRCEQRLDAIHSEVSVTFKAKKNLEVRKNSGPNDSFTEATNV
How it was run: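 Inositol phosphate turnover in COS-7 cells stably co-expressing human Y2 receptor and chimeric Gi/q protein; concentration-response curves, responses as % of maximum Y2 activity; SEM over two biological replicates.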

[3] = molecular target: T1, Growth hormone secretagogue receptor type 1; assay: Inverse agonist activity at human GHSR1a receptor expressed in COS-7 cells assessed as inositol phosphate accumulation after 2 hrs by anion exchange chromatography

T1 sequence (Q92847 whole entry): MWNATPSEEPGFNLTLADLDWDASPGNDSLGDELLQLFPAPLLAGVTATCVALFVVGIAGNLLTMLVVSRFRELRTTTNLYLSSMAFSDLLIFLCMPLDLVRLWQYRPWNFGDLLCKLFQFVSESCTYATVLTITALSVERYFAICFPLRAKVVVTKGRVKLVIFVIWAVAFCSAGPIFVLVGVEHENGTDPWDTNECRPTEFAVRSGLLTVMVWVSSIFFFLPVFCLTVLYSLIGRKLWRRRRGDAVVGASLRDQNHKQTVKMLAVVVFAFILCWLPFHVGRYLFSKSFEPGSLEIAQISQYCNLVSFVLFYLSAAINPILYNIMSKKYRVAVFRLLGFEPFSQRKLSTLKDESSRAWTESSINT

SMILES	Efficacy [1] [%]	EC50 [2] [nM]	EC50 ([3]; cos-7) [nM]	EC50 [3] [nM]
CC(C)C[C@H](NC(=O)[C@@H](Cc1c[nH]c2ccccc12)NC(=O)[C@H](Cc1ccccc1)NC(=O)[C@H](Cc1cccc2ccccc12)NC(=O)[C@@H](N)CCCCN)C(=O)N[C@@H](CCC(N)=O)C(=O)O	92			
CC(C)C[C@H](NC(=O)[C@@H](Cc1c[nH]c2ccccc12)NC(=O)[C@H](Cc1ccccc1)NC(=O)[C@@H](Cc1cccc2ccccc12)NC(=O)[C@@H](N)CCCCN)C(=O)N[C@@H](CCC(N)=O)C(=O)O		> 1000	70.2	
CC(C)C[C@H](NC(=O)[C@H](CC(C)C)NC(=O)[C@@H](Cc1c[nH]c2ccccc12)NC(=O)[C@H](Cc1ccccc1)NC(=O)[C@H](Cc1cccc2ccccc12)NC(=O)[C@H](CCCCN)NC(=O)CCC(=O)O)C(N)=O	88			
CC(C)C[C@H](NC(=O)[C@H](CC(C)C)NC(=O)[C@@H](Cc1c[nH]c2ccccc12)NC(=O)[C@H](Cc1ccccc1)NC(=O)[C@@H](Cc1cccc2ccccc12)NC(=O)[C@H](CCCCN)NC(=O)[C@H](CCCCN)NC(=O)CCC(=O)O)C(N)=O		> 1000	60.2	
CC(C)C[C@H](NC(=O)[C@H](CC(C)C)NC(=O)[C@@H](Cc1c[nH]c2ccccc12)NC(=O)[C@H](Cc1ccccc1)NC(=O)[C@H](Cc1cccc2ccccc12)NC(=O)[C@H](CCCCN)NC(=O)[C@H](CCCCN)NC(=O)CCC(=O)O)C(N)=O	84			
CC(=O)N[C@@H](CCCCNC(=O)CCCCCNC(=O)[C@H](CC(N)=O)NC(=O)[C@H](CC(C)C)NC(=O)[C@@H](Cc1c[nH]c2ccccc12)NC(=O)[C@H](Cc1ccccc1)NC(=O)[C@@H](Cc1cccc2ccccc12)NC(=O)[C@@H](N)CCCCN)C(=O)N[C@@H](CC(C)C)C(=O)N[C@@H](CCCNC(=N)N)C(=O)N[C@@H](Cc1cnc[nH]1)C(=O)N[C@@H](Cc1ccc(O)cc1)C(=O)N[C@@H](CC(C)C)C(=O)N[C@@H](CC(N)=O)C(=O)N[C@@H](CC(C)C)C(=O)N[C@@H](CC(C)C)C(=O)N[C@H](C(=O)N[C@@H](CCCNC(=N)N)C(=O)N[C@@H](CCC(N)=O)C(=O)N[C@@H](CCCNC(=N)N)C(=O)N[C@@H](Cc1ccc(O)cc1)C(N)=O)[C@@H](C)O	64			267
CC(=O)N[C@@H](CCCCNC(=O)CCNC(=O)[C@H](CC(N)=O)NC(=O)[C@H](CC(C)C)NC(=O)[C@@H](Cc1c[nH]c2ccccc12)NC(=O)[C@H](Cc1ccccc1)NC(=O)[C@@H](Cc1cccc2ccccc12)NC(=O)[C@@H](N)CCCCN)C(=O)N[C@@H](CC(C)C)C(=O)N[C@@H](CCCNC(=N)N)C(=O)N[C@@H](Cc1cnc[nH]1)C(=O)N[C@@H](Cc1ccc(O)cc1)C(=O)N[C@@H](CC(C)C)C(=O)N[C@@H](CC(N)=O)C(=O)N[C@@H](CC(C)C)C(=O)N[C@@H](CC(C)C)C(=O)N[C@H](C(=O)N[C@@H](CCCNC(=N)N)C(=O)N[C@@H](CCC(N)=O)C(=O)N[C@@H](CCCNC(=N)N)C(=O)N[C@@H](Cc1ccc(O)cc1)C(N)=O)[C@@H](C)O	74			331
CC(C)C[C@H](NC(=O)[C@H](CC(C)C)NC(=O)[C@@H](Cc1c[nH]c2ccccc12)NC(=O)[C@H](Cc1ccccc1)NC(=O)[C@@H](Cc1cccc2ccccc12)NC(=O)[C@H](CCCCN)NC(=O)CCC(=O)O)C(N)=O		> 1000	29	
CC(C)C[C@H](NC(=O)[C@@H](Cc1c[nH]c2ccccc12)NC(=O)[C@H](Cc1ccccc1)NC(=O)[C@@H](Cc1cccc2ccccc12)NC(=O)[C@@H](N)CCCCN)C(=O)N[C@@H](CC(N)=O)C(=O)O			189	
CC(C)C[C@H](NC(=O)[C@@H](Cc1c[nH]c2ccccc12)NC(=O)[C@H](Cc1ccccc1)NC(=O)[C@H](Cc1cccc2ccccc12)NC(=O)[C@@H](N)CCCCN)C(=O)N[C@@H](CC(N)=O)C(=O)O	86			
